Laboratory results reported in ChEMBL document CHEMBL5661986, “Discovery of the SMYD3 Inhibitor BAY-6035 Using Thermal Shift Assay (TSA)-Based High-Throughput Screening” (SLAS Discov, 2021).
≈ marks a conversion by molar mass, not a printed value. Calls of active or inactive are those of the source. The calls are words filed in the database; no cut-off is given here.

Columns and labels:
[1] = biological target: T1, Histone-lysine N-methyltransferase SMYD3 (Homo sapiens, UniProt Q9H7B4); experiment: Binding affinity to recombinant human SMYD3 expressed in Escherichia coli assessed as catalytic inhibition using DYDNPIFEKFGKGGTYPRRYHVSYHGK-Biotin as substrate by scintillation proximity assay
T1 sequence (Q9H7B4 whole entry): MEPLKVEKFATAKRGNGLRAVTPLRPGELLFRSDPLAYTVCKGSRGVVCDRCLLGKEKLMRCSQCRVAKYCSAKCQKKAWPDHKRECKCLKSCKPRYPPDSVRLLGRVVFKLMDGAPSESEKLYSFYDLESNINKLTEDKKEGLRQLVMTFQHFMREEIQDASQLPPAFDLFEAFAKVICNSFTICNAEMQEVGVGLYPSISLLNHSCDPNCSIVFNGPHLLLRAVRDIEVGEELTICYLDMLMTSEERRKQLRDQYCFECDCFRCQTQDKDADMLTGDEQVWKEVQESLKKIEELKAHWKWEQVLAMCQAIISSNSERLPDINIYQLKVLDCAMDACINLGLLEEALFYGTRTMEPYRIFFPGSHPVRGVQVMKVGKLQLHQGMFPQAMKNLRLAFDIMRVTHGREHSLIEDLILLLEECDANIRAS

[2] = Lipophilicity, log D of the compound at pH 7.5; format: physicochemical; details: buffer
[3] = Kinetic solubility of the compound at pH 6.5; format: physicochemical; details: buffer, read-out: Kinetic_solubility
[4] = biological target: T2, Histone-lysine N-methyltransferase SMYD3 (Homo sapiens) (UniProt Q9H7B4); details: dose 120.0 µM
T2 sequence (whole entry): T1 sequence (Q9H7B4 whole entry)

[5] = biological target: N-lysine methyltransferase SMYD2 (Homo sapiens) (UniProt Q9NRG4); experiment: Binding affinity to recombinant human SMYD2 expressed in Sf9 insect cells assessed as change in melting temperature at 120 uM by SYPRO Orange staining based thermal shift assay
How it was run: (§1)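 SMYD1 (aa 2–490) or SMYD2 (aa 2–433), His-tagged from Sf9, Ni-NTA then gel filtration; melt at 1.4 µM protein, 8x SYPRO Orange in 20 mM Tris pH 8.0, 100 mM NaCl, 8.5% glycerol, 1.0 mM DTT; scan 25–80 °C at 0.1 °C/s; 4% DMSO control.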

[6] = biological target: T3, Histone-lysine N-methyltransferase SMYD1 (Homo sapiens) (UniProt Q8NB12); experiment: Binding affinity to recombinant human SMYD1 expressed in Sf9 insect cells assessed as change in melting temperature at 120 uM by SYPRO Orange staining based thermal shift assay; how it was run: as §1
T3 sequence (whole entry): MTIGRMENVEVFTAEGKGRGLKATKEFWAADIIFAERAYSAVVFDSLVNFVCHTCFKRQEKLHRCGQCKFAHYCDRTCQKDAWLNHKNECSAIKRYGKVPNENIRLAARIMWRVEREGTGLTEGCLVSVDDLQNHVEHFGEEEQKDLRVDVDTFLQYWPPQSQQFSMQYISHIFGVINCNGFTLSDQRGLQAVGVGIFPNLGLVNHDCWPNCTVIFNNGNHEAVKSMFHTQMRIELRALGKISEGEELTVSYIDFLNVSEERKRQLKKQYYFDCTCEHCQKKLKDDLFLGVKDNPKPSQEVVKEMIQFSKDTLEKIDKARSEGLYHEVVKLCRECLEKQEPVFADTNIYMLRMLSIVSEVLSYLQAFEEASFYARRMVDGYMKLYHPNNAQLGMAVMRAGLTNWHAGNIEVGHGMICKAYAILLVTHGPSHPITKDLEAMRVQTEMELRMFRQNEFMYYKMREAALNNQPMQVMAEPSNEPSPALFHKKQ

[7] = biological target: T2, Histone-lysine N-methyltransferase SMYD3 (Homo sapiens); experiment: Binding affinity to recombinant human SMYD3 expressed in Escherichia coli assessed as change in melting temperature at 10 to 200 uM by SYPRO Orange staining based thermal shift assay; details: dose 10-200 µM
How it was run: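 Full-length untagged SMYD3 (aa 1–428, E. coli, His tag removed by TEV) at 1.5–2.0 µM with 5x SYPRO Orange in 20 mM Tris pH 7.0, 150 mM NaCl, 1.0 mM DTT; compound titration 10–200 µM; 4% DMSO control; melting scanned 25–80 °C at 0.1 °C/s; Tm shift read.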

[8] = Dissociation constant, pKa of compound; format: physicochemical
[9] = system: Histone-lysine N-methyltransferase SMYD3 (Homo sapiens), Q9H7B4 [UNDEFINED MUTATION]; experiment: Inhibition of SMYD3 catalytic inactive mutant co-expressed with HA-tagged MAP3K2 transfected in human HeLa cells assessed as reduction of MAP3K2-K260me3 level upto 10 uM incubated for 20 hrs by Western blotting analysis; format: cell-based
How it was run: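 After 4 h, compound or DMSO for 20 h. Lysates immunoblotted for MAP3K2-K260me3 (in-house antibody), HA, SMYD3 and MAP3K2 with infrared secondaries. K260me3 signal normalized to HA; three technical replicates, mean ± SEM, nonlinear fit.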

Sequence of N-lysine methyltransferase SMYD2 (Homo sapiens) (Q9NRG4 whole entry, the tested form may be a part): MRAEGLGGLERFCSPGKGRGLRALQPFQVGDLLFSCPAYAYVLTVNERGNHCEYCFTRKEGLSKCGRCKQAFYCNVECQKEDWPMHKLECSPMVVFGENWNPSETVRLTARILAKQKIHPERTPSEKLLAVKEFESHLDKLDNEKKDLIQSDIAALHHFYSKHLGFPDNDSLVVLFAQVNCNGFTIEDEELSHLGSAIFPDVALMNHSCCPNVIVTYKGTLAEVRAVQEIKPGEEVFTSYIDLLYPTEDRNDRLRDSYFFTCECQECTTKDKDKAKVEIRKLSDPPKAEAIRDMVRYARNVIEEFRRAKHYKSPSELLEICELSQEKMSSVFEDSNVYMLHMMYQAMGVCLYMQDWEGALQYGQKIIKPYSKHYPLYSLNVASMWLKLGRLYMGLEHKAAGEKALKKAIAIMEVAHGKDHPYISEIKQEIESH

Row | SMILES | IC50 [1] [µM] | logD [2] | solubility kinetic [3] [mg/mL] | deltaTm [4] [K] | deltaTm [5] [K] | deltaTm [6] [K] | deltaTm [7] [K] | pKa [8] | inhibition [9]
1 | C[C@H]1CC(=O)Nc2cc(C(=O)NCCC3CC3)ccc2N1C(=O)N1CCNCC1 | 0.252 | 1.4 | 0.374 (≈ 936 µM) | 7.42 |  |  |  |  | 
2 | C[C@@H]1CC(=O)Nc2cc(C(=O)NCCC3CC3)ccc2N1C(=O)N1CCC(N)CC1 |  | 1.4 | 0.32 (≈ 775 µM) |  |  |  |  |  | 
3 | CCCCNC(=O)c1ccc2c(c1)NC(=O)CC(C)N2C(=O)c1ccccc1F (configuration not stated) | 12 |  |  | 2.4 | 0 | 0 | 0.7 |  | 
4 | C[C@H]1CC(=O)Nc2cc(C(=O)NCCC3CC3)ccc2N1C(=O)N1CCC(N)CC1 |  | 1.4 | 0.318 (≈ 768 µM) |  |  |  |  |  | 
5 | C[C@H]1CC(=O)Nc2cc(C(=O)NCCC3CC3)ccc2N1C(=O)N1CCC(F)(F)C1 | 0.763 | 2 | 0.294 (≈ 700 µM) | 6.16 |  |  |  |  | 
6 | C[C@H]1CC(=O)Nc2cc(C(=O)NCCC3CC3)ccc2N1C(=O)N1CCN(CC(F)(F)F)CC1 | 1.51 | 2.2 |  | 5.26 |  |  |  |  | 
7 | C[C@H]1CC(=O)Nc2cc(C(=O)N(C)CCC3CC3)ccc2N1C(=O)N1CC2CC2C1 (some centres not stated) | 2.64 |  |  | 3.9 |  |  |  |  | 
8 | CCCNC(=O)c1ccc2c(c1)NC(=O)CC(C)N2C(=O)c1cccs1 (configuration not stated) | 18 |  |  |  | 0 | -0.2 | 0.2 |  | 
9 | CCCCNC(=O)c1ccc2c(c1)NC(=O)CC(C)N2C(=O)c1cccc(F)c1 (configuration not stated) |  |  |  |  | 0.2 | 0 | 0 |  | 
10 | CCCCNC(=O)c1ccc2c(c1)NC(=O)CC(C)N2C(=O)CCC1CCCC1 (configuration not stated) | 18 |  |  |  | 0.2 | -0.2 | 0.4 |  | 
11 | CCCCCNC(=O)c1ccc2c(c1)NC(=O)CC(C)N2C(=O)c1ccccc1F (configuration not stated) | 24 |  |  |  | 0.2 | -0.2 | 0.2 |  | 
12 | CCCCCNC(=O)c1ccc2c(c1)NC(=O)CC(C)N2C(=O)C1CCCC1 (configuration not stated) | 27 |  |  |  | 0.1 | -0.1 | 0 |  | 
13 | C[C@H]1CC(=O)Nc2cc(C(=O)NCCC3CC3)ccc2N1C(=O)N1CCCNCC1 | 0.0542 | 1.4 | > 0.414 | 8.46 |  |  |  | 8.8 | 
14 | CCN1CCC(N(C)C(=O)N2c3ccc(C(=O)NCCC4CC4)cc3NC(=O)C[C@@H]2C)CC1 | 0.177 | 1.5 | > 0.456 | 8.2 |  |  |  |  | 
15 | C[C@H]1CC(=O)Nc2cc(C(=O)NCCC3CC3)ccc2N1C(=O)N1CCC(F)(F)CC1 | 2.33 | 2.1 | 0.231 (≈ 531 µM) | 5.6 |  |  |  |  | 
16 | C[C@H]1CC(=O)Nc2cc(C(=O)NCCC3CC3)ccc2N1C(=O)N1CC[C@@H](N)C1.Cl | 0.832 | 1.4 | 0.33 | 5.91 |  |  |  |  | 
17 | C[C@H]1CC(=O)Nc2cc(C(=O)NCCC3CC3)ccc2N1C(=O)N(C)C1CCNCC1 | 0.493 | 1.3 | 0.257 (≈ 602 µM) | 6.1 |  |  |  |  | 
18 | CCN1CCN(C(=O)N2c3ccc(C(=O)NCCC4CC4)cc3NC(=O)C[C@@H]2C)CC1 | 0.459 | 1.7 | > 0.427 | 7.34 |  |  |  |  | 
19 | C[C@@H]1CC(=O)Nc2cc(C(=O)N(C)CCC3CC3)ccc2N1C(=O)N1CC2CC2C1 (some centres not stated) | > 100 |  |  |  |  |  |  |  | inactive
20 | C[C@H]1CC(=O)Nc2cc(C(=O)NCCC3CC3)ccc2N1C(=O)N1CC[C@H](N)C1.Cl | 0.259 | 1.4 | 0.294 | 7.56 |  |  |  |  | 
21 | CCCCCNC(=O)c1ccc2c(c1)NC(=O)CC(C)N2C(=O)c1ccc(C)cc1 (configuration not stated) | 22 |  |  |  | 0.2 | 0.2 | 0.2 |  | 
22 | C[C@H]1CC(=O)Nc2cc(C(=O)NCCC3CC3)ccc2N1C(=O)NC1CCNCC1 | 0.396 | 1.3 | 0.252 (≈ 609 µM) | 6.77 |  |  |  |  | 
23 | CC1CC(=O)Nc2cc(C(=O)NCCC3CCC3)ccc2N1C(=O)c1ccccc1 (racemic) | 1.85 | 2.4 | 0.0875 (≈ 216 µM) | 4.77 |  |  |  |  | 
24 | C[C@@H]1CC(=O)Nc2cc(C(=O)NCCC3CC3)ccc2N1C(=O)N1CC2CC2C1 (some centres not stated) | 2.53 |  |  | 5.15 |  |  |  |  | 
25 | C[C@H]1CC(=O)Nc2cc(C(=O)NCCC3CC3)ccc2N1C(=O)N1CCC(NCC(F)(F)F)CC1 | 1.03 | 2.2 | 0.312 (≈ 631 µM) | 5.63 |  |  |  |  | 
26 | CC1CC(=O)Nc2cc(C(=O)NCCC3CC3)ccc2N1C(=O)c1ccccc1 (racemic) | 1.97 | 2.1 | 0.0955 (≈ 244 µM) | 3.9 |  |  |  |  | 
27 | C[C@H]1CC(=O)Nc2cc(C(=O)NCCC3CC3)ccc2N1C(=O)N1CCN(CCO)CC1 | 1.08 | 1.5 | 0.254 (≈ 573 µM) | 5.63 |  |  |  |  | 
28 | C[C@H]1CC(=O)Nc2cc(C(=O)NCCC3CC3)ccc2N1C(=O)N(C)C1CCN(CC(F)(F)F)CC1 | 5.56 | 2.4 | 0.345 (≈ 677 µM) | 3.34 |  |  |  |  | 
